Assay results from ChEMBL document CHEMBL1782009, “Synthesis and characterization of new types of halogenated and alkylated imidazolidineiminothiones and a comparative study of their antitumor, antibacterial, and antifungal activities” (Eur J Med Chem, 2011).
Converted amounts (≈) assume the structure as drawn.

Tests used:
[1] = test system: Staphylococcus aureus; experiment: Antibacterial activity against Staphylococcus aureus NCTC 7447 at 5 mg/ml after 24 hrs by agar disc diffusion method; assay type: functional; details: NCTC 7447, 24 h, read-out: DIZ
In short: (§1)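 Agar well-diffusion using 1 cm wells, each loaded with 100 of compound solution (5 mg/mL in DMF). Bacteria were maintained on nutrient agar and plated as a standard suspension. Plates were incubated 24 h at 35 °C, and inhibition zone diameters were measured.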

[2] = test system: HCT-116; experiment: Cytotoxicity against human HCT116 cells assessed as surviving fraction at 5 ug/ml after 48 hrs by SRB assay relative to control; assay type: functional
In short: (§2)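 SRB assay per Skehan: compounds at 5.0, 12.5, 25 and 50 were added to cell monolayers in triplicate wells per dose for 48 h at 37 °C, 5% CO2. Cells were then fixed and stained with SRB, excess stain was removed with acetic acid, and bound dye was recovered in Tris EDTA. Surviving fraction was plotted against concentration, and IC50 was read from the dose–response curves.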

[3] = test system: MCF7; experiment: Cytotoxicity against human MCF7 cells after 48 hrs by SRB assay; assay type: functional, cell-based; details: MCF7, 48 h; in short: as §2
[4] = test system: MCF7; experiment: Cytotoxicity against human MCF7 cells assessed as surviving fraction at 50 ug/ml after 48 hrs by SRB assay relative to control; assay type: functional; in short: as §2
[5] = test system: MCF7; experiment: Cytotoxicity against human MCF7 cells assessed as surviving fraction at 25 ug/ml after 48 hrs by SRB assay relative to control; assay type: functional; in short: as §2
[6] = test system: HepG2; experiment: Cytotoxicity against human HepG2 cells assessed as surviving fraction at 5 ug/ml after 48 hrs by SRB assay relative to control; assay type: functional; in short: as §2
[7] = test system: Bacillus subtilis; experiment: Antibacterial activity against Bacillus subtilis NCTC 1040 at 5 mg/ml after 24 hrs by agar disc diffusion method; assay type: functional; details: NCTC 1040, 24 h, read-out: DIZ; in short: as §1
[8] = test system: Aspergillus flavus; experiment: Antifungal activity against Aspergillus flavus at 5 mg/ml by agar disc diffusion method; assay type: functional; details: read-out: DIZ
[9] = test system: HCT-116; experiment: Cytotoxicity against human HCT116 cells assessed as surviving fraction at 25 ug/ml after 48 hrs by SRB assay relative to control; assay type: functional; in short: as §2
[10] = test system: HeLa; experiment: Cytotoxicity against human HeLa cells after 48 hrs by SRB assay; assay type: functional, cell-based; in short: as §2
[11] = test system: HCT-116; experiment: Cytotoxicity against human HCT116 cells after 48 hrs by SRB assay; assay type: functional, cell-based; details: HCT-116, 48 h; in short: as §2
[12] = test system: HeLa; experiment: Cytotoxicity against human HeLa cells assessed as surviving fraction at 5 ug/ml after 48 hrs by SRB assay relative to control; assay type: functional; in short: as §2
[13] = test system: HepG2; experiment: Cytotoxicity against human HepG2 cells assessed as surviving fraction at 50 ug/ml after 48 hrs by SRB assay relative to control; assay type: functional; in short: as §2
[14] = test system: Micrococcus luteus; experiment: Antibacterial activity against Sarcina lutea ATCC 934 at 5 mg/ml after 24 hrs by agar disc diffusion method; assay type: functional; details: ATCC 934, 24 h, read-out: DIZ; in short: as §1
[15] = test system: MCF7; experiment: Cytotoxicity against human MCF7 cells assessed as surviving fraction at 12.5 ug/ml after 48 hrs by SRB assay relative to control; assay type: functional; in short: as §2
[16] = test system: HEp-2; experiment: Cytotoxicity against human Hep2 cells assessed as surviving fraction at 50 ug/ml after 48 hrs by SRB assay relative to control; assay type: functional; in short: as §2
[17] = test system: Escherichia coli; experiment: Antibacterial activity against Escherichia coli NCTC 10416 at 5 mg/ml after 24 hrs by agar disc diffusion method; assay type: functional; details: NCTC 10416, 24 h, read-out: DIZ; in short: as §1
[18] = test system: HeLa; experiment: Cytotoxicity against human HeLa cells assessed as surviving fraction at 12.5 ug/ml after 48 hrs by SRB assay relative to control; assay type: functional; in short: as §2
[19] = test system: HeLa; experiment: Cytotoxicity against human HeLa cells assessed as surviving fraction at 50 ug/ml after 48 hrs by SRB assay relative to control; assay type: functional; in short: as §2
[20] = test system: HEp-2; experiment: Cytotoxicity against human Hep2 cells assessed as surviving fraction at 12.5 ug/ml after 48 hrs by SRB assay relative to control; assay type: functional; in short: as §2
[21] = test system: HEp-2; experiment: Cytotoxicity against human Hep2 cells assessed as surviving fraction at 25 ug/ml after 48 hrs by SRB assay relative to control; assay type: functional; in short: as §2
[22] = test system: MCF7; experiment: Cytotoxicity against human MCF7 cells assessed as surviving fraction at 5 ug/ml after 48 hrs by SRB assay relative to control; assay type: functional; in short: as §2
[23] = test system: HepG2; experiment: Cytotoxicity against human HepG2 cells assessed as surviving fraction at 25 ug/ml after 48 hrs by SRB assay relative to control; assay type: functional; in short: as §2
[24] = test system: HEp-2; experiment: Cytotoxicity against human Hep2 cells after 48 hrs by SRB assay; assay type: functional, cell-based; details: HEp-2, 48 h; in short: as §2
[25] = test system: HCT-116; experiment: Cytotoxicity against human HCT116 cells assessed as surviving fraction at 12.5 ug/ml after 48 hrs by SRB assay relative to control; assay type: functional; in short: as §2
[26] = test system: HCT-116; experiment: Cytotoxicity against human HCT116 cells assessed as surviving fraction at 50 ug/ml after 48 hrs by SRB assay relative to control; assay type: functional; in short: as §2
[27] = test system: HepG2; experiment: Cytotoxicity against human HepG2 cells assessed as surviving fraction at 12.5 ug/ml after 48 hrs by SRB assay relative to control; assay type: functional; in short: as §2
[28] = test system: HepG2; experiment: Cytotoxicity against human HepG2 cells after 48 hrs by SRB assay; assay type: functional, cell-based; details: HepG2, 48 h; in short: as §2
[29] = test system: HEp-2; experiment: Cytotoxicity against human Hep2 cells assessed as surviving fraction at 5 ug/ml after 48 hrs by SRB assay relative to control; assay type: functional; in short: as §2
[30] = Antitumor activity against mouse EAC cells assessed as inhibition of cell viability at 100 ug/ml by Trypan blue assay; assay type: functional; details: Ehrlich
In short: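 EAC cells were taken by needle aspiration of ascitic fluid from preinoculated mice and diluted 1:10 in saline. Then 0.1 mL of cell suspension, 0.8 mL RPMI 1640 and 0.1 mL compound were incubated 2 h at 37 °C. Dead cells were counted by trypan blue exclusion, and % non-viable = non-viable/total cells × 100.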

[31] = test system: Candida albicans; experiment: Antifungal activity against Candida albicans IMRU 3669 at 5 mg/ml by agar disc diffusion method; assay type: functional; details: read-out: DIZ
[32] = test system: HeLa; experiment: Cytotoxicity against human HeLa cells assessed as surviving fraction at 25 ug/ml after 48 hrs by SRB assay relative to control; assay type: functional; in short: as §2

Structure (SMILES)	zone of inhibition at 5000 µg/mL [1] [mm]	Activity [2]	IC50 [3] [µg/mL]	Activity [4]	Activity [5]	Activity [6]	zone of inhibition at 5000 µg/mL [7] [mm]	zone of inhibition at 5000 µg/mL [8] [mm]	Activity [9]	IC50 [10] [µg/mL]	IC50 [11] [µg/mL]	Activity [12]	Activity [13]	zone of inhibition at 5000 µg/mL [14] [mm]	Activity [15]	Activity [16]	zone of inhibition at 5000 µg/mL [17] [mm]	Activity [18]	Activity [19]	Activity [20]	also measured
COc1ccc(N2C(=N)C(=S)N(c3ccc(OC)cc3OC)C2=O)cc1	20	0.35	3.28 (≈ 8.83 µM)	0.27	0.18	0.42	20	17	0.19	3.12 (≈ 8.4 µM)	3.73 (≈ 10 µM)	0.21	0.23	24	0.17	0.28	24.5	0.16	0.23	0.2	Activity [21]: 0.21; Activity [22]: 0.25; Activity [23]: 0.19; IC50 [24]: 3.89 µg/mL (≈ 10.5 µM); Activity [25]: 0.26; Activity [26]: 0.29; Activity [27]: 0.28; IC50 [28]: 4.34 µg/mL (≈ 11.7 µM); Activity [29]: 0.36; inhibition at 100 µg/mL [30]: 80%; zone of inhibition at 5000 µg/mL [31]: 22 mm; Activity [32]: 0.17
COc1ccc(N2C(=O)N(c3ccc(SC)cc3)C(=N)C2=S)c(OC)c1	18	0.74	12 (≈ 31 µM)	0.28	0.19	0.69	18	14	0.24	9.83 (≈ 25.4 µM)	10.6 (≈ 27.4 µM)	0.74	0.24	18	0.49	0.27	19	0.37	0.22	0.49	Activity [21]: 0.2; Activity [22]: 0.68; Activity [23]: 0.19; IC50 [24]: 12.1 µg/mL (≈ 31.2 µM); Activity [25]: 0.42; Activity [26]: 0.35; Activity [27]: 0.47; IC50 [28]: 11.8 µg/mL (≈ 30.5 µM); Activity [29]: 0.71; inhibition at 100 µg/mL [30]: 70%; zone of inhibition at 5000 µg/mL [31]: 20 mm; Activity [32]: 0.2
